The text below walks through data of ChEMBL document CHEMBL1687803, “Elevated linezolid resistance in clinical cfr-positive Staphylococcus aureus isolates is associated with co-occurring mutations in ribosomal protein L3” (2010).

Holding throughout (type): functional
The subject of experiment [1] is Staphylococcus aureus. Kind of experiment: Antibacterial activity against laboratory-derived Staphylococcus aureus isolate 29213-3 harboring ribosomal protein L3 deltaPhe127-His146 mutant and cfr-containing p42262 by broth microdilution method. The procedure, abridged:
(§1)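 The S. aureus ATCC 29213 parent and its isogenic L3 mutants carried the cfr plasmid p42262, introduced by electroporation. The plasmid came from clinical strain 42262. MICs were then measured by CLSI broth microdilution against oxazolidinones and comparator antibiotics.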

In experiment [2] the test system is Staphylococcus aureus. Kind of experiment: Antibacterial activity against clinical-derived Staphylococcus aureus isolate 51312 harboring ribosomal protein L3 deltaMet169-Gly174 mutant by broth microdilution method. A digest of the protocol: (§2)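 MICs were measured by broth microdilution following CLSI guidelines against clinical cfr-positive S. aureus isolates. Oxazolidinones and comparator antibiotics were tested. Extra ribosomal mutations were identified by sequencing 23S rRNA domain V of all alleles and the rplC and rplD genes.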
In general terms: Dilution methods test growth across graded concentrations, often in twofold steps.

For experiment [3], the system named is Staphylococcus aureus. Briefly: Antibacterial activity against laboratory-derived Staphylococcus aureus ATCC 29213 by broth microdilution method. The procedure, abridged:
(§3)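 MICs were measured by CLSI broth microdilution against the S. aureus ATCC 29213 parent or its isogenic L3 mutants. The mutants had been selected earlier in vitro with oxazolidinones. Oxazolidinones and comparator antibiotics were tested. L3 mutations use staphylococcal numbering.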

The test system of experiment [4] is Staphylococcus aureus. Kind of experiment: Antibacterial activity against clinical-derived Staphylococcus aureus isolate harboring ribosomal protein L3 deltaSer145/His146Tyr mutant by broth microdilution method. A digest of the protocol:
as §2

Experiment [5] has as its system Staphylococcus aureus. Kind of experiment: Antibacterial activity against laboratory-derived Staphylococcus aureus isolate 29213-3 harboring ribosomal protein L3 deltaPhe127-His146 mutant by broth microdilution method. A digest of the protocol:
as §3

For experiment [6], the system named is Staphylococcus aureus. Briefly: Antibacterial activity against laboratory-derived Staphylococcus aureus isolate 29213-2 harboring ribosomal protein L3 Gly155Arg/Met169Leu mutant by broth microdilution method. A digest of the protocol:
as §3

In experiment [7] the test system is Staphylococcus aureus. Kind of experiment: Antibacterial activity against laboratory-derived Staphylococcus aureus isolate 29213-2 harboring ribosomal protein L3 Gly155Arg/Met169Leu mutant and cfr-containing p42262 by broth microdilution method. The procedure, abridged:
as §1

Experiment [8] deals with Staphylococcus aureus. Briefly: Antibacterial activity against laboratory-derived Staphylococcus aureus isolate 29213-1 harboring ribosomal protein L3 Gly155Arg mutant by broth microdilution method. A digest of the protocol:
as §3

In experiment [9] the test system is Staphylococcus aureus. Kind of experiment: Antibacterial activity against laboratory-derived Staphylococcus aureus isolate 29213-1 harboring ribosomal protein L3 Gly155Arg mutant and cfr-containing p42262 by broth microdilution method. A digest of the protocol: as §1
Experiment [10] concerns Staphylococcus aureus. Briefly: Antibacterial activity against clinical-derived Staphylococcus aureus isolate 42262 by broth microdilution method. A digest of the protocol: as §2
Experiment [11] concerns Staphylococcus aureus. Kind of experiment: Antibacterial activity against laboratory-derived Staphylococcus aureus ATCC 29213 harboring cfr-containing p42262 by broth microdilution method. The procedure, abridged: as §1
The subject of experiment [12] is Staphylococcus aureus. Kind of experiment: Antibacterial activity against cfr positive Staphylococcus aureus clinical isolate by broth microdilution method. The procedure, abridged: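 MICs against clinical cfr-positive S. aureus isolates (groups 1–3 plus an environmental strain), by CLSI broth microdilution. Non-isogenic ATCC 29213 served as a linezolid-susceptible control strain. Isolates were also characterised by sequencing 23S rRNA domain V (all alleles), rplC (L3) and rplD (L4).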

In experiment [13] the test system is Staphylococcus aureus. Kind of experiment: Antibacterial activity against laboratory-generated cfr-transformed Staphylococcus aureus by broth microdilution method. A digest of the protocol: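 Isogenic panel in the S. aureus ATCC 29213 background: wild-type parent and three laboratory-selected L3 mutants, each electroporated with cfr plasmid p42262 from clinical strain 42262. MICs were read by CLSI broth microdilution.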

Structures are written as SMILES. ≈ marks a conversion by molar mass, not a printed value. A value given as a limit tells only on which side of the number the result lay.

Take `O=C(N[C@H](CO)[C@H](O)c1ccc([N+](=O)[O-])cc1)C(Cl)Cl` [CHLORAMPHENICOL]: the minimal inhibitory concentration (MIC) (as a rule, the lowest concentration that inhibits growth of the organism) in the experiment with Staphylococcus aureus [1] is above 64 µg/mL; in the experiment with Staphylococcus aureus [2], above 64 µg/mL; against Staphylococcus aureus [3], 8 µg/mL (≈ 24.8 µM); in the experiment with Staphylococcus aureus [4] it was above 64 µg/mL; against Staphylococcus aureus [5], 8 µg/mL (≈ 24.8 µM); with Staphylococcus aureus [6], 8 µg/mL (≈ 24.8 µM). The MIC in the experiment on Staphylococcus aureus [7] was above 64 µg/mL; in the experiment on Staphylococcus aureus [8], 8 µg/mL (≈ 24.8 µM); in the experiment with Staphylococcus aureus [9], above 64 µg/mL; against Staphylococcus aureus [10] it was above 64 µg/mL; against Staphylococcus aureus [11], above 64 µg/mL.

Regarding `Cn1nnc(-c2ccc(-c3ccc(N4C[C@H](CO)OC4=O)cc3F)cn2)n1` [TEDIZOLID], the minimal inhibitory concentration (MIC) against Staphylococcus aureus [1] was determined as 2 µg/mL (≈ 5.4 µM); against Staphylococcus aureus [2], 2 µg/mL (≈ 5.4 µM); against Staphylococcus aureus [3], 0.5 µg/mL (≈ 1.35 µM); against Staphylococcus aureus [4], 1 µg/mL (≈ 2.7 µM); with Staphylococcus aureus [5], 2 µg/mL (≈ 5.4 µM); in the experiment with Staphylococcus aureus [6], 2 µg/mL (≈ 5.4 µM). In addition, the minimum inhibitory concentration (MIC) with Staphylococcus aureus [7] came out at 2 µg/mL (≈ 5.4 µM); against Staphylococcus aureus [8], 1 µg/mL (≈ 2.7 µM); in the experiment with Staphylococcus aureus [9] it was 1 µg/mL (≈ 2.7 µM); against Staphylococcus aureus [10], 0.5 µg/mL (≈ 1.35 µM); against Staphylococcus aureus [11], 0.5 µg/mL (≈ 1.35 µM).

Consider `CC(=O)NC[C@H]1CN(c2ccc(-c3ccc(CNCc4cnn[nH]4)cc3)c(F)c2)C(=O)O1` [RADEZOLID], for which the minimal inhibitory concentration (MIC) against Staphylococcus aureus [1] came out at 8 µg/mL (≈ 18.2 µM); with Staphylococcus aureus [2], 8 µg/mL (≈ 18.2 µM); against Staphylococcus aureus [3], 1 µg/mL (≈ 2.28 µM); in the experiment with Staphylococcus aureus [4], 4 µg/mL (≈ 9.12 µM); against Staphylococcus aureus [5], 2 µg/mL (≈ 4.56 µM); against Staphylococcus aureus [6], 2 µg/mL (≈ 4.56 µM). The MIC against Staphylococcus aureus [7] was 8 µg/mL (≈ 18.2 µM); in the experiment with Staphylococcus aureus [8] it was 1 µg/mL (≈ 2.28 µM); against Staphylococcus aureus [9], 4 µg/mL (≈ 9.12 µM); with Staphylococcus aureus [10], 4 µg/mL (≈ 9.12 µM); in the experiment with Staphylococcus aureus [11], 2 µg/mL (≈ 4.56 µM).

In the case of `CC(=O)NC[C@H]1CN(c2ccc(N3CCOCC3)c(F)c2)C(=O)O1` [LINEZOLID], the MIC came to 64 µg/mL (≈ 190 µM) with Staphylococcus aureus [1]; 64 µg/mL (≈ 190 µM) against Staphylococcus aureus [2]; 8 µg/mL (≈ 23.7 µM) against Staphylococcus aureus [12]; 32 µg/mL (≈ 94.9 µM) in the experiment with Staphylococcus aureus [4]; 8 µg/mL (≈ 23.7 µM) in the experiment on Staphylococcus aureus [5]; 8 µg/mL (≈ 23.7 µM) against Staphylococcus aureus [13]. For the same compound, the MIC with Staphylococcus aureus [6] was found to be 8 µg/mL (≈ 23.7 µM); in the experiment with Staphylococcus aureus [7] it was 64 µg/mL (≈ 190 µM); with Staphylococcus aureus [9], 32 µg/mL (≈ 94.9 µM); with Staphylococcus aureus [10] it was 16 µg/mL (≈ 47.4 µM); against Staphylococcus aureus [11], 16 µg/mL (≈ 47.4 µM).

In the case of `C=C[C@]1(C)C[C@@H](OC(=O)CSCCN(CC)CC)[C@]2(C)[C@H](C)CC[C@]3(CCC(=O)[C@H]32)[C@@H](C)[C@@H]1O` [TIAMULIN], the MIC was above 64 µg/mL in the experiment with Staphylococcus aureus [1]; above 64 µg/mL against Staphylococcus aureus [2]; 0.5 µg/mL (≈ 1.01 µM) against Staphylococcus aureus [3]; above 64 µg/mL against Staphylococcus aureus [4]; 4 µg/mL (≈ 8.1 µM) in the experiment on Staphylococcus aureus [5]; 4 µg/mL (≈ 8.1 µM) with Staphylococcus aureus [6]. The MIC was above 64 µg/mL in the experiment with Staphylococcus aureus [7]; 8 µg/mL (≈ 16.2 µM) in the experiment on Staphylococcus aureus [8]; above 64 µg/mL with Staphylococcus aureus [9]; above 64 µg/mL in the experiment with Staphylococcus aureus [10]; above 64 µg/mL in the experiment with Staphylococcus aureus [11].
